M1 antagonist = antagonists of rat M1 muscarinic receptor; Muscarinic acetylcholine receptor M1 (Rattus norvegicus), P08482; CHO-M1 cells, Fluo-4 calcium, ACh EC80 antagonist mode; active compounds read low; B-score at 10 µM; 3.4% of 64,000 active; AID 628, 2007;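 active means calcium fluorescence response, raw or row-and-column corrected B-score, differing from the plate sample mean either way at a set confidence level, mostly lower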
M1 ag = M1 muscarinic receptor agonists, primary screen, CHO-M1 cells, Fluo-4 calcium, agonist mode; Muscarinic acetylcholine receptor M1; Fluo-4 calcium fluorescence; active compounds read high; B-score at 10 µM; 3% of 64,000 active; AID 626, 2007;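 active means fluorescence rise, raw or as B-score row- and column-corrected plate score, outside the 99.7% band of its plate's samples, either direction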
S1P1 ag pot = S1P1 agonists and agonism potentiators, primary screen, cell-based, primary and confirmation screens, CRE-bla reporter; S1P1 CRE-bla cells, forskolin, beta-lactamase FRET, potentiator mode; S1P1 agonist co-added at EC20, 2 nM; 100% = saturating reference agonist, 0% = basal; AID 449, 2006; 0.57% of 56,000 active; Sphingosine 1-phosphate receptor 1 (Homo sapiens), P21453; activation, % at 9.5 µM;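 active means activation above a cutoff set at the mean activation of all tested compounds plus 3 SD, cut at about 54% in these data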;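 further: forskolin at 4 µM as EC80 and the EC20 agonist is SEW2871; 100% = SEW2871 at its EC100 plus forskolin at EC80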
TNAP act DEA = human TNAP enzyme activators, primary screen, biochemical, luminescent, intermediate phosphate acceptor level. purified TNAP, CDP-star luminescence, 100 mM DEA, 30 min; active compounds read high; scale: 0 levamisole-inhibited, 1 vehicle-only enzyme. 64,000 tested, under 10 active. activation factor at 20 µM;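 active means activation factor of at least 2 at 20 µM, relative to controls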
D1 allo mod = D1 CRE-luciferase signal change, two-sided – cell-based, HEK293 D1, dopamine EC30, D1 allosteric modulator project, primary screen; dopamine EC30 potentiation; actives deviate in either direction; B-score at 10 µM; 5.9% of 58,000 active;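 active means luminescence count or its row- and column-corrected plate score outside the 99.7% band of the plate's sample wells, on either side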
S1P3 ag = human S1P3 receptor agonists, primary screen, cell-based, primary and confirmation, NFAT-BLA reporter | Sphingosine 1-phosphate receptor 3 (Homo sapiens), Q99500 | S1P3 NFAT-BLA reporter cells, agonism, FRET ratio; relative to 1 µM S1P, basal subtracted | 0.1% of 60,000 active | activation, % at 4.5 µM;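 active means activation above the screen-wide mean plus 3 SD, cut at about 4.5% in these data, passing the limit was not always enough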
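Assay system: CHO cells stably expressing human S1P3, Gα16 and NFAT-β-lactamase reporter. Timing: overnight plating, 4 h compound 37 °C, 2 h substrate RT. Signal: β-lactamase FRET emission ratio 460/535 nm. Measure: percent activation versus median 1 µM S1P response, basal-subtracted, per plate. Repeats: primary screen single test, confirmation screen in triplicate.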
M1 agonist conf = rat M1 muscarinic receptor agonists, confirmation, CHO-M1 cells, Fluo-4 calcium, duplicate retest | shares compounds with M1 ag | Fluo-4 calcium fluorescence, agonist mode; actives lie on both sides | fluorescence change (max-min) at 10 µM | 19% of 1,700 active | AID 1488, 2009;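 active means fluorescence change differs from the solvent-only DMSO control mean at a set confidence level in both duplicate runs; inconclusive means differs from solvent-only control mean in just one of two runs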;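 further: an EC20 dose of acetylcholine follows compound addition during the same imaging run; raw fluorescence intensity difference in instrument units with no normalization to controls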
M4 ag counter = agonist activity at rat M4 receptor, confirmation, counter-screen for M1 allosteric modulator project, cell-based, agonist mode; shares compounds with M1 ag; fluorescence change (max-min) at 10 µM; 9% of 1,700 active; CHO M4/Gqi5 cells, Fluo-4 calcium fluorescence; actives lie on both sides;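 active means fluorescence change differing from the plate's solvent-only control wells at 99.7% confidence in both duplicates, whether higher or lower; inconclusive means differs from solvent controls in only one of two duplicates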
Target sequence (P08485 whole entry, looked up): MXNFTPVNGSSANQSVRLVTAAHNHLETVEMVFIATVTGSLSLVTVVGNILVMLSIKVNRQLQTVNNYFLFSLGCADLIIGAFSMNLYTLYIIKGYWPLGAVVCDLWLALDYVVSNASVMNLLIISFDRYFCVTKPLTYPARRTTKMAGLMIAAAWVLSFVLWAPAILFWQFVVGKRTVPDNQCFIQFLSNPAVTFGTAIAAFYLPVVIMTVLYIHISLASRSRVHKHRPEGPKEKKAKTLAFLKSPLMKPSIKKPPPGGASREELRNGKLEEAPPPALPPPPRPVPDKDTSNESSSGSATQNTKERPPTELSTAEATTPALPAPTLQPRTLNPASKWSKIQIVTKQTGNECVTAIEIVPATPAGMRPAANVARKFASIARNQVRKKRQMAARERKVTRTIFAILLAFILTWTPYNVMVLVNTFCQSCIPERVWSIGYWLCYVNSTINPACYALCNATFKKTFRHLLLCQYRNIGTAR
* = called active by the depositor; ? = inconclusive; . = no result shown. This is a sample that favours compounds with a hit; in the whole collection about 11% have one here.

SMILES | M1 antagonist | M1 ag | S1P1 ag pot | TNAP act DEA | D1 allo mod | S1P3 ag | M1 agonist conf | M4 ag counter
Cc1ccc(-c2nsc3c(N4CCN(C(=O)c5ccco5)CC4)ncnc23)cc1 | -0.059 | -0.33 | 13 | 0.9 | 0.12 | -1 | . | .
CC(=O)N1CCc2cc(S(=O)(=O)CCC(=O)O)ccc21 | -0.47 | -0.061 | -17 | 1.1 | . | -1 | . | .
CCCc1nc(S(=O)(=O)Cc2ccc(Cl)cc2Cl)n[nH]1 | -0.31 | 0.67 | 24 | 0.6 | -1.6 | -1 | . | .
O=c1/c(=C\c2cccn2-c2ccccc2)sc2nc3ccccc3n12 | -0.13 | 8.4 | 9 | 0.8 | . | -1 | . | .
Cc1nc2scc(-c3ccccc3)c2c(=O)o1 | 0.077 | 0.86 | -4 | 1 | 0.0084 | 1 | . | .
Cc1ccc(-c2cc(C(=O)N3CCN(c4ncccn4)CC3)c3ccccc3n2)cc1 | -1.8 | 8.8* | -19 | 0.9 | -0.29 | -2 | -16 | -111*
C=C(C)C1Cc2c(C)nn(-c3nc(C)cc(C)n3)c2C1 (stereo not given) | 0.22 | 0.82 | -1 | 0.9 | -2 | -2 | . | .
CCSc1nc(C)cc(Oc2ccc(=O)n(C)n2)n1 | -0.044 | -1.4 | -1 | 1 | 0.96 | 0 | . | .
Cc1c(C(=O)NCCC2=CCCCC2)oc2ccc(S(=O)(=O)N3CCOCC3)cc12 | -2.9* | 15* | . | 0.9 | . | . | ? | -54
CCC(Oc1ccccc1)C(=O)Nc1ccc(S(=O)(=O)NCC2CCCO2)cc1 (stereo not given) | -0.71 | -2.2* | -22 | 1 | 0.017 | -1 | -3 | -25
O=C(OCC(=O)N1CCN(C(=O)c2ccco2)CC1)c1cn(-c2ccccc2)nc1-c1ccccc1 | -0.4 | 4.5* | 24 | 0.9 | 0.063 | 0 | ? | -51
C=CCn1c2ccccc2c2nnc(SCc3ccc4nonc4c3)nc21 | 0.36 | 2.3* | -20 | 0.9 | 1.2 | -1 | -22 | -45
CCCCCn1c(=O)[nH]c2cc(C(=O)NCCN(CC)CC)ccc2c1=O | -0.5 | -2.1* | . | 0.9 | -1.9 | . | -36* | -92
CCOC(=O)c1cn2c3c(c(F)c(F)c(F)c3c1=O)SC(N1CCCC1)=N2 | -0.33 | -0.31 | -1 | 0.9 | -0.095 | -1 | . | .
COc1ccc2nc(NC(=O)C(NS(=O)(=O)c3cccs3)C(C)C)sc2c1 (stereo not given) | 0.42 | -0.077 | 0 | 1 | -0.94 | 0 | . | .
Cc1ccc(SC/C(O)=C(\C#N)c2nc3ccccc3s2)cc1 | -2.4 | 3.3* | 13 | 0.9 | -1.6 | -1 | -3.5 | 13
CCCCNC(=O)CC1Nc2ccccc2NC1=O (stereo not given) | -0.48 | 7.9* | 13 | 0.9 | -0.56 | -1 | 30 | ?
CCOC(=O)N1CCN(C(=O)c2ccc3nc(SCc4ccc(F)cc4)n(C)c3c2)CC1 | -2.8* | 4* | 12 | 0.9 | . | -1 | ? | -68
CCOC(=O)c1[nH]c(C)c(/C(O)=C2\C(=O)C(=O)N(CCCN(C)C)C2c2cccnc2)c1C (stereo not given) | 0.26 | -0.026 | 3 | 0.9 | 0.014 | 0 | . | .
O=C(CSc1nc2[nH]ncc2c(=O)n1-c1ccccc1)c1ccc2c(c1)OCCO2 | -0.46 | 7.2* | . | 1 | -2 | -1 | ? | -35
O=C(O)c1ccccc1-c1ccc(/C=c2\sc3nc4cc(Br)cnc4n3c2=O)o1 | -0.47 | 53* | . | 0.8 | -0.13 | . | 136* | ?
CCn1nc(C)c(/C=C2\CCCC3=C2OC(N)=C(C#N)C3c2c(C)nn(CC)c2C)c1C (stereo not given) | 0.5 | 14* | 21 | 0.9 | 0.025 | -1 | 100* | ?
Cn1c(=O)[nH]c(=O)c2c1nc(CN1CCN(Cc3ccccc3)CC1)n2CC(N)=O | -0.99 | -0.23 | -6 | 1 | 0.46 | 0 | . | .
COCc1cc(C)nc2sc(C(=O)OC)c(N)c12 | 0.031 | 4.4* | -53 | 1 | 3 | 0 | -5.9 | -40
CCC(=O)N1CCN(c2ccccc2NC(=O)COc2cc(C)ccc2C(C)C)CC1 | -0.91 | 6.2 | -11 | 1 | -1.9 | 2 | . | .
SMILES | M1 antagonist | M1 ag | S1P1 ag pot | TNAP act DEA | D1 allo mod | S1P3 ag | M1 agonist conf | M4 ag counter
CCOc1cc(-c2nc3ccccn3c2NCC2CCCO2)ccc1O (stereo not given) | -1.8* | 10* | -6 | 0.9 | -4.1* | -1 | -4.3 | -10
Cc1nc2ccccc2c2oc(C(=O)NCc3ccc4c(c3)OCO4)cc12 | -2* | 2.6* | 44 | 1 | -2.2 | -1 | -8.3 | -35
COCCNC(=O)C1CCCN(c2ncccn2)C1 (stereo not given) | 0.28 | 0.51 | -1 | 0.9 | -0.082 | 0 | . | .
COc1ccccc1N1CCN(c2nc3ccccc3nc2C(C#N)C(=O)OC(C)C)CC1 (stereo not given) | -1.6 | 1.1 | -12 | 0.7 | -0.76 | -1 | . | .
N#Cc1ccc(NC(=O)Nc2ccc(Cl)cc2)cc1 | -0.34 | 3.1* | 129* | 1 | -2.6 | 0 | 29 | 13
Cc1c(NS(=O)(=O)c2ccc3[nH]c(=O)[nH]c3c2)c(=O)n(-c2ccccc2)n1C | 0.26 | 0.23 | 2 | 1 | -0.012 | -2 | . | .
CCOC(=O)c1c(C)oc2cc(Br)c(OC(=O)N3CCOCC3)cc12 | 0.3 | 2.2 | 7 | 1 | . | -2 | . | .
O=C(NCCN1CCOCC1)NC1(C(F)(F)F)Oc2ccc(Cl)cc2O1 (stereo not given) | -1.8 | 0.05 | 32 | 0.9 | -1.3 | -1 | . | .
O=C(Nc1nnc(C2CCCC2)s1)C1CCC1 | 0.028 | 0.078 | -20 | 0.9 | 2.3 | 0 | . | .
CN(CC(=O)NC1CCCCCCC1)S(=O)(=O)c1cccc2cccnc12 | 0.68 | 1.3 | -15 | 1 | . | 0 | . | .
COc1ccccc1N1CCN(C(=O)c2cnn3cccnc23)CC1 | -0.63 | 0.56 | -6 | 0.9 | 0.83 | -1 | . | .
CC1(C)CC(=O)C2=C(C1)OC(N)=C(C#N)C21CCN(Cc2ccccc2)CC1 | -0.36 | 6.9* | . | 0.9 | 0.46 | . | 37 | -27
CCOC(=O)CSC1=C(C#N)C(c2ccc(Cl)cc2)CC(=O)N1 (stereo not given) | 0.98 | 3* | -11 | 1 | 3.5 | 0 | -14 | ?
COc1ccc(-c2nc(SCC(=O)NCc3ccco3)c(-c3ccccc3)[nH]2)cc1OC | 0.56 | 5.8* | . | 0.8 | -2.2 | . | -11 | -4.2

High-throughput results: PubChem BioAssay, several laboratories
